Published values pooled from the literature.
Compare with care: the assays were run in different laboratories. pIC50, pKi: −log10 of the molar value.
Target: Kappa-type opioid receptor (OPRK1, Homo sapiens, UniProt P41145)

COC(=O)/C=C/C(=O)N[C@@H]1CC[C@@]2(O)[C@H]3Cc4ccc(O)c5c4[C@@]2(CCN3CC2CC2)[C@H]1O5
pIC50 (ligand displacement; radioligand; cell membranes): 8.11

Cc1cc(O)cc(C)c1C[C@H](N)C(=O)N1CCc2ccc(Cc3cccc([N+](=O)[O-])c3)cc2C1
pKi (ligand displacement; radioligand; cell membranes): 8.60

Cc1cc(O)cc(C)c1C[C@H](N)C(=O)N1Cc2ccccc2CC1C(=O)NCC(=O)NC(Cc1ccc(Cl)cc1)C(=O)N(C)CCC[C@@]1(c2ccc(F)cc2)OCc2cc(C#N)ccc21 (stereo in doubt)
pKi (cell-free assay): 7.04

CC(CCc1ccc(O)cc1)NCCc1ccc(O)c(O)c1 (stereo not shown)
pIC50 (ligand displacement; radioligand): 5.28

Cc1cc(O)cc(C)c1C[C@H](N)C(=O)N[C@H](C)C(=O)NCC(=O)N[C@@H](Cc1ccc(Cl)cc1)C(=O)N(C)CCC[C@@]1(c2ccc(F)cc2)OCc2cc(C#N)ccc21
pKi (cell-free assay): 7.43

COC(=O)C(c1ccccc1)C1CCCCN1 (stereo not shown)
pIC50 (ligand displacement; radioligand): 5.16

CN[C@]1(c2ccccc2Cl)CCCCC1=O
pIC50 (ligand displacement; radioligand): 4.89

Cc1cc(O)cc(C)c1C[C@H](N)C(=O)N1CCc2ccc(Cc3ccc(N)cc3)cc2C1
pKi (ligand displacement; radioligand; cell membranes): 7.04

CCCO[C@@]12Cc3cc(-c4ccccc4)cnc3[C@@H]3Oc4c(O)ccc5c4[C@@]31CCN(CC1CC1)[C@@H]2C5
pKi (cell-free assay): 6.60

C[C@H]1[C@H]2Cc3ccc(O)cc3[C@]1(C)CCN2CC1CC1
pKi (cell-free assay): 9.02

Cc1ccccc1Cc1ccc2c(c1)CN(C(=O)[C@@H](N)Cc1c(C)cc(O)cc1C)CC2
pKi (ligand displacement; radioligand; cell membranes): 8.92

COc1ccc(C(=O)Nc2ccccc2CCC2CCCCN2C)cc1 (stereo not shown)
pIC50 (ligand displacement; radioligand): 5.44

COc1ncccc1-c1cnn2ccc(N3CCN(C(=O)OC(C)C)CC3)nc12
pIC50 (cell-free assay): < 4.52
